Results pooled from the literature.
Target: Fibroblast growth factor receptor 2 (FGFR2, Homo sapiens, UniProt P21802)

| SMILES | test | setting | quantity | value |
| --- | --- | --- | --- | --- |
| CC(C)(C)c1cc(C=C(C#N)C#N)cc(Br)c1O | enzyme activity, inhibitor | 0.5 µM | remaining activity | 96.4% |
| COCc1c(-c2cc3cc(C)cc(OC)c3s2)c2c(N)ncnn2c1CN1CCNC(=O)C1 | cell-free assay, competition with immobilised ligand | 1 µM | inhibition | 99.8% |
| Cn1cc(-c2cccc(N3CCc4c(sc5c4CC(C)(C)C5)C3=O)c2CO)cc(Nc2ccncn2)c1=O | enzyme activity, inhibitor | 1 µM | inhibition | 14% |
| N#CC1(c2ccccn2)CCN(Cc2cc(C(=O)O)c(=O)n3ccccc23)CC1 | cell-free assay, competition with immobilised ligand | 1 µM | remaining binding | 100% |
| Nc1ncc(-c2nc(N3CCOCC3)nc(N3CCOCC3)n2)c(C(F)F)n1 | cell-free assay, competition with immobilised ligand | 10 µM | remaining binding | 90% |
| O=c1[nH]c2ccccc2n1C1CCN(Cc2ccc(-c3[nH]c4cc5ncnc5cc4nc3-c3ccccc3)cc2)CC1 | cell-free assay | 0.5 µM | remaining signal | 94.2% |
| C#Cc1n[nH]c2c(-c3cn([C@@H](C)c4ccccc4)c(=O)[nH]c3=O)cc(F)cc12 | enzyme activity, inhibitor | 0.1 µM | inhibition | 1.6% |
| Cn1cncc1[C@](O)(COc1ccc(C#N)cc1-c1ccc(OC(F)(F)F)cc1)c1ccc(C#N)cc1 | cell-free assay, competition with immobilised ligand | 1 µM | remaining binding | 86% |
| Cn1cc(-c2cc(F)cc(N3CCn4c(cc5c4CCCC5)C3=O)c2CO)cc(Nc2ccc(N3CCN(C4COC4)CC3)cn2)c1=O | enzyme activity, inhibitor | 0.1 µM | inhibition | 15% |
| Cc1nn(C)cc1-c1nc2c(N3CCN(Cc4ccc(Cl)cc4)CC3)c(Cl)cnc2[nH]1 | binding, competition with immobilised ligand | 1 µM | remaining binding | 45% |
| C#Cc1n[nH]c2c(-c3cn([C@@H](C)c4ccccn4)c(=O)[nH]c3=O)cc(F)cc12 | enzyme activity, inhibitor | 0.1 µM | inhibition | 4.2% |
| COc1ncccc1-c1cnn2ccc(N3CCN(C(=O)OC(C)C)CC3)nc12 | binding, competition with immobilised ligand | 1 µM | remaining binding | 82% |
